Experimental data published in ChEMBL document CHEMBL5724801, “EUbOPEN Chemogenomics Library - Multiplex” (2024).
Several values for one entry are separate records, joined by “and”; a condition that tells them apart may be missing. Identical values can stand only once.

System: Fibroblast
Experiment: Multiplex assay against human fibroblast
Format: toxicity, cell-based
In short: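 Cells stained live at seeding with Hoechst33342, BioTracker Green Microtubule Cytoskeleton Dye, MitoTracker Red and Annexin V Alexa Fluor 680 were imaged on a CQ1 microscope at 37°C and 5% CO2 after compound addition. Their classification by CellPathfinder machine-learning gating ran from Hoechst high-intensity objects versus normal cells, to healthy, pyknosed or fragmented nuclei among normal cells, to mitotic or apoptotic among pyknosed cells. Tubulin, mitochondrial-mass and membrane-permeability phenotypes are per cents of healthy-nucleus cells.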

[1] = 12 h, 1 µM, compound concentration 1 uM
[2] = 12 h, 10 µM, compound concentration 10 uM
[3] = 24 h, 1 µM, compound concentration 1 uM
[4] = 24 h, 10 µM, compound concentration 10 uM
[5] = 48 h, 1 µM, compound concentration 1 uM
[6] = 48 h, 10 µM, compound concentration 10 uM

## CNC[C@H](O)c1ccc(O)c(O)c1 [EPINEPHRINE]
[1]
  Population Apoptotic (%): 36% and 40%
  Population Fragmented Nuclei (%): 17% and 38%
  Population Healthy Nuclei (%): 66% and 44%
  Population Hoechst High Intensity Objects (%): 1%
  Population Mitochondria Different-Phenotype (%): 3% and 7%
  Population Mitotic Cells (%): 63% and 60%
  Population Normal (%): 98%
  Population Pyknosed Nuclei (%): 16% and 17%
  Population Tubulin-Different-Phenotype (%): 15% and 42%
[2]
  Population Apoptotic (%): 40% and 32%
  Population Fragmented Nuclei (%): 18% and 39%
  Population Healthy Nuclei (%): 61% and 37%
  Population Hoechst High Intensity Objects (%): 3% and 7%
  Population Mitochondria Different-Phenotype (%): 6% and 8%
  Population Mitotic Cells (%): 60% and 67%
  Population Normal (%): 96% and 92%
  Population Pyknosed Nuclei (%): 20% and 23%
  Population Tubulin-Different-Phenotype (%): 23% and 55%
[3]
  Population Apoptotic (%): 54% and 23%
  Population Healthy Nuclei (%): 70% and 47%
  Population Hoechst High Intensity Objects (%): 0% and 3%
  Population Membrane Permeable-Phenotype (%): 0% and 12%
  Population Mitochondria Different-Phenotype (%): 3% and 6%
  Population Mitotic Cells (%): 45% and 76%
  Population Normal (%): 99% and 96%
  Population Pyknosed Nuclei (%): 16% and 14%
  Population Tubulin-Different-Phenotype (%): 11% and 32%
[4]
  Population Apoptotic (%): 65% and 38%
  Population Fragmented Nuclei (%): 16% and 39%
  Population Healthy Nuclei (%): 60% and 44%
  Population Hoechst High Intensity Objects (%): 3%
  Population Membrane Permeable-Phenotype (%): 0% and 12%
  Population Mitochondria Different-Phenotype (%): 5% and 4%
  Population Mitotic Cells (%): 34% and 61%
  Population Normal (%): 96%
  Population Pyknosed Nuclei (%): 23% and 15%
  Population Tubulin-Different-Phenotype (%): 21% and 51%
[5]
  Population Apoptotic (%): 50% and 38%
  Population Fragmented Nuclei (%): 17% and 41%
  Population Healthy Nuclei (%): 67% and 48%
  Population Hoechst High Intensity Objects (%): 1%
  Population Membrane Permeable-Phenotype (%): 0% and 6%
  Population Mitochondria Different-Phenotype (%): 6% and 5%
  Population Mitotic Cells (%): 50% and 61%
  Population Normal (%): 98%
  Population Pyknosed Nuclei (%): 15% and 10%
  Population Tubulin-Different-Phenotype (%): 23% and 45%
[6]
  Population Apoptotic (%): 77% and 37%
  Population Fragmented Nuclei (%): 20% and 50%
  Population Healthy Nuclei (%): 65% and 44%
  Population Hoechst High Intensity Objects (%): 2% and 3%
  Population Membrane Permeable-Phenotype (%): 2% and 6%
  Population Mitochondria Different-Phenotype (%): 4% and 3%
  Population Mitotic Cells (%): 22% and 62%
  Population Normal (%): 97% and 96%
  Population Pyknosed Nuclei (%): 13% and 5%
  Population Tubulin-Different-Phenotype (%): 32% and 46%

## CN[C@@H](C)C(=O)N[C@H](C(=O)N1CCC[C@H]1C(=O)Nc1snnc1-c1ccccc1)C1CCCCC1 [GDC-0152]
[1]
  Population Apoptotic (%): 70% and 33%
  Population Fragmented Nuclei (%): 14% and 16%
  Population Healthy Nuclei (%): 68% and 56%
  Population Hoechst High Intensity Objects (%): 4% and 6%
  Population Membrane Permeable-Phenotype (%): 1% and 6%
  Population Mitochondria Different-Phenotype (%): 6% and 9%
  Population Mitotic Cells (%): 30% and 66%
  Population Normal (%): 95% and 93%
  Population Pyknosed Nuclei (%): 16% and 26%
  Population Tubulin-Different-Phenotype (%): 38% and 62%
  Total Cell Count: 127 and 121
[2]
  Population Apoptotic (%): 38% and 24%
  Population Fragmented Nuclei (%): 17% and 26%
  Population Healthy Nuclei (%): 59% and 34%
  Population Hoechst High Intensity Objects (%): 6% and 10%
  Population Membrane Permeable-Phenotype (%): 0%
  Population Mitochondria Different-Phenotype (%): 13% and 10%
  Population Mitotic Cells (%): 61% and 75%
  Population Normal (%): 93% and 90%
  Population Pyknosed Nuclei (%): 22% and 39%
  Population Tubulin-Different-Phenotype (%): 80% and 65%
  Total Cell Count: 144 and 150
[3]
  Population Apoptotic (%): 60% and 37%
  Population Fragmented Nuclei (%): 20% and 22%
  Population Healthy Nuclei (%): 63% and 55%
  Population Hoechst High Intensity Objects (%): 2% and 9%
  Population Membrane Permeable-Phenotype (%): 1% and 2%
  Population Mitochondria Different-Phenotype (%): 1% and 11%
  Population Mitotic Cells (%): 40% and 62%
  Population Normal (%): 97% and 90%
  Population Pyknosed Nuclei (%): 16% and 22%
  Population Tubulin-Different-Phenotype (%): 30% and 61%
  Total Cell Count: 123 and 133
[4]
  Population Apoptotic (%): 67% and 41%
  Population Fragmented Nuclei (%): 14% and 33%
  Population Healthy Nuclei (%): 58% and 34%
  Population Hoechst High Intensity Objects (%): 5% and 8%
  Population Membrane Permeable-Phenotype (%): 0% and 16%
  Population Mitochondria Different-Phenotype (%): 21% and 22%
  Population Mitotic Cells (%): 32% and 58%
  Population Normal (%): 94% and 91%
  Population Pyknosed Nuclei (%): 26% and 31%
  Population Tubulin-Different-Phenotype (%): 83% and 68%
  Total Cell Count: 135 and 157
[5]
  Population Apoptotic (%): 47% and 57%
  Population Fragmented Nuclei (%): 23% and 38%
  Population Healthy Nuclei (%): 60% and 44%
  Population Hoechst High Intensity Objects (%): 1% and 5%
  Population Membrane Permeable-Phenotype (%): 0% and 2%
  Population Mitotic Cells (%): 52% and 42%
  Population Normal (%): 98% and 94%
  Population Pyknosed Nuclei (%): 16% and 17%
  Population Tubulin-Different-Phenotype (%): 48% and 67%
  Total Cell Count: 132 and 159
[6]
  Population Apoptotic (%): 76% and 44%
  Population Fragmented Nuclei (%): 23% and 39%
  Population Healthy Nuclei (%): 45% and 42%
  Population Hoechst High Intensity Objects (%): 6%
  Population Membrane Permeable-Phenotype (%): 0% and 19%
  Population Mitochondria Different-Phenotype (%): 22% and 17%
  Population Mitotic Cells (%): 23% and 55%
  Population Normal (%): 93%
  Population Pyknosed Nuclei (%): 31% and 18%
  Population Tubulin-Different-Phenotype (%): 81% and 88%
  Total Cell Count: 145 and 159
